S1P3 ag: activates the human S1P3 receptor. Q99500. S1P3 NFAT-BLA reporter cells, agonism, FRET ratio; relative to 1 µM S1P, basal subtracted. activation, % at 4.5 µM. hit rate 0.1% among 60,000. AID 373;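 active = activation above the screen-wide mean plus 3 SD, cut at about 4.5% in these data, passing the limit was not always enough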
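Assay system: stable CHO line with human S1P3, Gα16, NFAT-BLA reporter; Detection: FRET β-lactamase substrate fluorescence, excitation 405 nm, 460/535 nm emission ratio, background-subtracted; Read-out: percent activation versus median 1 µM S1P response, basal-subtracted, per plate; Incubation: cells plated overnight, compound 4 h 37 °C, substrate 2 h RT.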
5-HT1A blocker: antagonists of human 5-HT1a serotonin receptor; P08908; hit rate 0.68% among 62,000; inhibition, % at 10 µM; CHO 5-HT1a Ga15 NFAT-bla reporter, antagonist mode;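 active = inhibition above the mean of all tested compounds plus 3 SD, cut at about 43% in these data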;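 also: receptor stimulated by 5-CT agonist at 100 nM near EC80; beta-lactamase reporter measured by ratiometric fluorescence of a cleavable substrate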
Target sequence (P08908 whole entry, looked up): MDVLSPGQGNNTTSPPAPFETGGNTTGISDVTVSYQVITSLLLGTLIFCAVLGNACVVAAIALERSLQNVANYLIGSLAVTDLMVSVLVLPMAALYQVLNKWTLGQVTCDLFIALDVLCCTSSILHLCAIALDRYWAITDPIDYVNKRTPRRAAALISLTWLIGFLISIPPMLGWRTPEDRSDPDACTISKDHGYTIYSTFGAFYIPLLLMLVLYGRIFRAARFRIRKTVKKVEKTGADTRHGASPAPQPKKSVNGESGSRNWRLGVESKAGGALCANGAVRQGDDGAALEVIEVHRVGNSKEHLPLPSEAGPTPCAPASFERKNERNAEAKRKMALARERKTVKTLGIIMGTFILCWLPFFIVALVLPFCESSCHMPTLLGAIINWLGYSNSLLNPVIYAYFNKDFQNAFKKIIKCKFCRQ
Ec RNAP inh: inhibitors of Escherichia coli RNA polymerase | P0A8V2 | E. coli RNA polymerase, fluorescence transcription assay | hit rate 0.2% among 62,000 | inhibition, %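 (tested at 10 µM)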; in the data active = inhibition above about 20%
5HT1a ag: activates the human 5-HT1a serotonin receptor; AID 567; P08908; activation, % at 10 µM; hit rate 0.56% among 65,000; CHO 5-HT1a Ga15 NFAT-bla reporter, FRET ratio; 0% basal, 100% maximal reference agonist;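 active = activation above the screen-wide mean activation plus 3 SD, cut at about 19% in these data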
HTR1E antagonist: blocks the human 5-HT1E serotonin receptor; P28566; CHO 5-HT1E Ga15 NFAT-bla reporter, FRET, antagonist; inhibition, % at 6 µM; hit rate 0.99% among 65,000; AID 571;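 active = inhibition above a set limit, the mean inhibition across every tested compound plus 3 SD, cut at about 29% in these data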;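 also: signal is the 460 over 535 nm emission ratio of beta-lactamase substrate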
HTR1E agonist: 5-HT1E (human) receptor agonism; P28566; CHO 5-HT1E Ga15 NFAT-bla reporter, FRET; 0% DMSO wells, 100% control agonist wells; activation, % at 6 µM; hit rate 0.69% among 65,000; AID 574;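 active = activation above a set limit, the screen-wide mean activation plus 3 SD, cut at about 8.5% in these data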
Hits are given with their value; - = inactive; . = no result shown. Hits are enriched below; roughly 2.6% of the tested compounds scored in any of these assays.

SMILES | S1P3 ag | 5-HT1A blocker | Ec RNAP inh | 5HT1a ag | HTR1E antagonist | HTR1E agonist
CC1CCCCC1NC(=O)C1Cc2ccccc2CN1S(C)(=O)=O (centres undefined) | - | - | - | - | - | -
CSc1nnc(-c2ccc(F)cc2)o1 | - | - | - | - | - | -
COc1cc(C2NC(=O)NC(C)=C2C(=O)OC2CCCCC2)cc(Br)c1O (centres undefined) | - | - | - | - | - | -
Cc1nc2c([nH]c3ccc(Br)cc32)s1 | - | - | . | - | - | -
COc1cc2c(O)c3c(c(-c4ccc5c(c4)OCO5)c2cc1OC)C(=O)OC3 | - | - | - | - | 34 | -
Cc1ccc(-c2nc(Nc3ccccc3)n[nH]2)cc1 | - | - | - | - | - | -
Cc1sc2ncnc(Oc3ccc(-n4ccnc4)cc3)c2c1C | - | - | - | 298 | - | -
CCOC(=O)C(C)Oc1cccc2c(=O)n(CC(=O)NCc3ccco3)ccc12 (centres undefined) | - | - | - | - | 38 | -
CCOC(=O)c1cnc2c(OC)cccc2c1N1CCN(c2ccccc2OC)CC1 | - | - | - | - | - | 9.1
COc1ccccc1C(=O)n1nc(-c2ccccc2)nc1NCc1ccco1 | - | 44 | - | - | - | -
O=C(NC1CCCCC1)C(c1ccc(F)cc1)N(Cc1ccco1)C(=O)Cn1nnc2ccccc21 (centres undefined) | - | - | - | - | - | -
COc1ccc(-c2nnc3sc(-c4ccc(Br)o4)nn23)cc1OC | - | - | - | - | - | -
CCOC(=O)c1c(C)[nH]c(C(=O)OC/C(O)=C(\C#N)c2nc3ccccc3[nH]2)c1C | - | - | - | - | 49 | -
O=C(COC(=O)c1ccccc1Oc1ccccc1)NC1CCS(=O)(=O)C1 (centres undefined) | - | - | - | - | - | -
CCN(CC)c1ccc2c(c1)oc(=O)c1c(Cl)cc(=O)oc12 | - | - | - | - | - | -
CCn1c(SCC(=O)Nc2ccc3c(c2)OCCO3)nnc1-c1ccco1 | - | - | - | - | - | -
CCC(C)c1ccc2oc(-c3ccc(NC(=O)c4ncn[nH]4)cc3)nc2c1 (centres undefined) | 15.8 | - | - | - | - | -
CC1CCCC(NC(=O)c2ccc3c(=O)n(CC4CCCO4)c(=O)[nH]c3c2)C1C (centres undefined) | - | - | - | 54 | - | -
Cn1c(=O)cc(SCC(=O)NCCCN2CCOCC2)c2ccccc21 | - | - | - | - | - | -
COc1ccc(CC(C)N2CCN(Cc3ccccc3)CC2)c(OC)c1 (centres undefined) | - | 92 | - | - | - | -
CCN(CCO)C(=O)CC(c1ccccc1)c1cc(Br)ccc1O (centres undefined) | - | - | - | - | - | -
O=C(CC1CCCC1)Nc1nnc(C2CC2)s1 | - | - | - | - | - | -
COc1ccc(Nc2nc(Nc3ccc(OC)cc3)nc(-n3[nH]c(=O)c(C)c3C)n2)cc1 | 17 | . | - | 34 | - | 15
CSc1ncccc1C(=O)OCC(=O)NC1CCS(=O)(=O)C1 (centres undefined) | - | - | - | 21 | - | -
Cc1cnc(NC(=O)CSc2nnc(Cc3ccccc3)o2)s1 | - | - | - | - | - | -
SMILES | S1P3 ag | 5-HT1A blocker | Ec RNAP inh | 5HT1a ag | HTR1E antagonist | HTR1E agonist
Cc1cc(-c2cc(-c3ccc(Cl)cc3)nc(N)c2C#N)co1 | - | . | - | 41 | - | -
Cc1cc(C)n(-c2nc(NC(C)(C)C)nc(NC(C)(C)C)n2)n1 | - | - | - | - | - | -
CN(C)CCCn1c(NC(=O)C2CCCCC2)nc2ccccc21 | - | . | - | - | - | 54
Cc1ccc(Cl)cc1N1CCN(C(=O)CCC(=O)O)CC1 | . | - | - | - | - | 14
CCOc1ccccc1NC(=O)CCSc1nc2n[nH]c(C)c2c(=N)n1-c1ccccc1Cl | . | - | - | - | - | -
CN(C)c1nc2ccc(OCCN3CCCCC3)cc2s1 | - | - | - | - | - | -
CCOC(=O)C1CCCN(Cc2c(Cl)cccc2Cl)C1 (centres undefined) | - | - | - | - | - | -
COc1ccc(OC)c(NS(=O)(=O)c2ccc(SC)cc2)c1 | - | - | - | - | - | -
COc1ccccc1N1CCN(C/C(O)=C(\C#N)c2nc(-c3ccccc3)cs2)CC1 | - | - | - | - | - | 10
O=C(O)Cc1nc2nc3c(c(=O)n2[nH]1)CCCC3 | - | - | - | - | - | -
CCn1c(=O)cc(SCC(=O)NCCCN2CCN(c3ccc(F)cc3)CC2)c2ccccc21 | . | 47 | - | - | - | -
COC(=O)c1cn(C(=O)c2ccco2)c2ccccc12 | - | - | - | - | - | -
Cc1cc(Cl)ccc1NC(=O)CSc1nnc(Cc2cccs2)n1Cc1ccco1 | - | - | - | - | - | -
Clc1ccccc1CNc1ncnc2nc[nH]c12 | - | - | - | 47 | - | -
CCCCCCc1cc2cc(-c3nnc(-c4ccccc4O)o3)c(=O)oc2cc1O | - | . | - | 49 | - | -
O=C(CSc1nnc(-c2ccco2)n1CC1CCCO1)NC1CCCC1 (centres undefined) | - | - | - | - | - | -
COc1ccc(OC)c(NS(=O)(=O)c2ccc(N3CCCC3=O)cc2)c1 | - | . | - | - | 47.6 | -
Brc1ccc(-c2nnc3sc(CNC4CCCC4)cn23)cc1 | - | - | - | - | - | -
COc1ccccc1Nc1nc(N)nc(CSc2ncccn2)n1 | - | - | - | - | - | -
Cc1ccccc1-n1c(SCc2ccccn2)nc2n[nH]c(C)c2c1=N | - | - | . | - | 57 | -
CCOc1ccc(N(CC(=O)O)S(=O)(=O)c2ccc(OC)c(OC)c2)cc1 | - | - | - | - | - | -
CCCCC(CC)Cn1c(N)c(C#N)c2nc3ccccc3nc21 (centres undefined) | - | - | - | 45.8 | - | 17.1
CCOC(=O)C1CCCN(CC(=O)NC2CC2)C1 (centres undefined) | - | - | - | 22.1 | - | -
CCCCn1c(NC(=O)c2ccccc2Cl)c(C#N)c2nc3ccccc3nc21 | - | - | - | 26.6 | - | -
CCOc1ccc(N(CC(=O)O)S(=O)(=O)c2ccc(F)cc2)cc1 | - | - | . | 74 | - | -
SMILES | S1P3 ag | 5-HT1A blocker | Ec RNAP inh | 5HT1a ag | HTR1E antagonist | HTR1E agonist
O=C(O)CCCNS(=O)(=O)c1cccs1 | - | - | - | 20 | - | -
COc1cc2c(cc1OC)-c1cc(N3CCCCCC3)nc(=O)n1CC2 | - | - | - | - | 41 | -
CCOC(=O)N1CCC(NC(=O)CC(NS(=O)(=O)c2ccc(Cl)cc2)c2ccco2)CC1 (centres undefined) | - | - | - | 29.3 | - | -
CCN(CC)C(=O)Sc1cccc2cccnc12 | - | - | - | - | - | -
O=C1C(Cl)=C(N2CCCCC2)C(=O)N1c1ccccc1 | - | - | - | - | - | -
OCCCc1nc2n(n1)C(c1cccs1)C=C(c1ccccc1)N2 (centres undefined) | - | - | - | - | - | -
Cc1cccnc1NCc1ccc(O)c2ncccc12 | - | - | - | - | 51 | -

From PubChem BioAssay
